Compound activity (PubChem)
This is a sample that favours compounds with a hit; in the whole collection about 2% have one here.
PPC-1+TRAIL kill = kills PPC-1 cancer cells in the presence of TRAIL; PPC-1 cells + TRAIL, ATPLite viability luminescence; cell killing (% activity), % at 4 µM or 5 µM; 220,000 tested, 0.41% active; AID 1443;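 active = cell killing above 50% in the first pass at 4 µM, then a duplicate retest at 5 µM averaging 50% or more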;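 note: plate controls were cells with TRAIL plus DMSO for no effect and medium-only wells lacking cells for full effect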
FLuc act counter = affects firefly luciferase, flagging false hits in luciferase stimulation screens. ATPlite luciferase biochemical, luminescence, 10 min; 0 = ATP-free wells, 1 = DMSO control. activation factor at 10 µM. 200,000 tested, under 10 active;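 active = luciferase activation factor, scaled between plate controls, of at least 2 with compound at 10 µM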
Target sequence (P08659 whole entry, looked up): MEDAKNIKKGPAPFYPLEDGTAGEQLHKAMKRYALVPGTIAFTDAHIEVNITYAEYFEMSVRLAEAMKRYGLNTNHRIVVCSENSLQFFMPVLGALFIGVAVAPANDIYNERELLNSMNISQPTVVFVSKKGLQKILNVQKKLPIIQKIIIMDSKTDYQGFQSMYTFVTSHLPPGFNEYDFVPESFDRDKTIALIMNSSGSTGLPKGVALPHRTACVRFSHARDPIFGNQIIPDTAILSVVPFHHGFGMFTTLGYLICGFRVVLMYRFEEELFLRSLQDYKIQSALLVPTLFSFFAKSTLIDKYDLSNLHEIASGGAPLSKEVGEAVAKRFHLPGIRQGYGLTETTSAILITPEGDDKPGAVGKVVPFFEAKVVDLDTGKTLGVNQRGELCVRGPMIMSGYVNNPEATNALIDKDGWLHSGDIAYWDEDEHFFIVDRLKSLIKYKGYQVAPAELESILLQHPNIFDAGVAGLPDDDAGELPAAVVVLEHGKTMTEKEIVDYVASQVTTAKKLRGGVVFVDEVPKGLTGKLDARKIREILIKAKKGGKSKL
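Material: luciferase plus luciferin reagent, cell-free. Medium: PBS buffer for ATP. Also added: ATP substrate, dispensed from a 10.24 µM working solution in PBS. Doses: test compounds dosed from 2 mM stocks in 100% DMSO. Incubation: 10 min post-reagent at room temperature. Technique: light output (luminescence). Read-out basis: luminescence gain marking luciferase activators.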
FLuc inhib CS = counter-screen for luciferase assay inhibitors: firefly luciferase inhibition | P08659 | ATPLite firefly luciferase biochemical luminescence, 10 min | inhibition, % at 10 µM | 200,000 tested, 1.5% active | AID 1006;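 active = inhibition above about 50% when tested at 10 µM, limit read from the data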
HSP90 refold inh = inhibitors of HSP90 luciferase refolding in rabbit reticulocyte lysate; inhibition, % at 5.6 µM; AID 1789; luciferase refolding luminescence, 3 h; 290,000 tested, 0.91% active;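 active = inhibition above the screen-wide mean plus 3 SD, computed separately per campaign, cut at about 16% in these data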;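 note: 0% = DMSO wells and 100% = 60 µM geldanamycin wells; inhibitors lower the luminescence because luciferase stays unfolded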
C8 TRAIL sens = sensitizes caspase-8 expressing cells to TRAIL; NB7+C8 cells + TRAIL, ATPlite viability luminescence; inhibition (viability loss, TRAIL sensitization), % at 10 µM; 360,000 tested, 1% active; AID 624354;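 active = compounds causing at least 50% loss of cell viability in the single-dose screen, relative to plate controls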
* marks the source's active call; other numbers are inactive results; . = no result given.

SMILES | PPC-1+TRAIL kill | FLuc act counter | FLuc inhib CS | HSP90 refold inh | C8 TRAIL sens
Cc1nc(N)nc(N)c1CCCc1ccc(Cl)c(Cl)c1 | . | . | . | . | 73*
COc1ccc(CCNc2cc(N3CCN(C(=O)c4ccccc4F)CC3)ccc2[N+](=O)[O-])cc1OC | 21 | 1 | -4 | -4 | 52*
COc1ccc2cc(CNCCOCCOCCNCc3ccc4cc(OC)ccc4c3)ccc2c1 | . | . | . | . | 88*
Cc1ccc(C(=O)N/C(=C\c2ccccc2)C(=O)NCCCn2ccnc2)cc1 | 12 | 1.1 | -7 | 2 | -10
O=C(c1ccc2[nH]c(=O)c(=O)[nH]c2c1)N1CCc2ccccc21 | . | . | . | 0 | 4
COc1ccc2c(c1)C1OCCC1C(c1ccco1)N2 (stereo not drawn) | . | . | . | . | 83*
N#Cc1ccc(OCC(=O)N2CCN(c3ccc(C(F)(F)F)cn3)CC2)cc1 | . | . | . | . | -7
CCOC(=O)CCCNC(=O)CSc1nnc(-c2ccccc2)c(-c2ccccc2)n1 | . | . | . | 0 | 0
Cc1ccc2c(c1)/C(=N/OC(=O)c1ccc(F)cc1)CCS2 | 13 | 0.7 | 27 | 1 | 25
Nc1ccc(C(=O)Nc2ccccc2C(=O)O)cc1 | 23 | 0.5 | 54* | 3 | 20
COc1ccc(-c2nc3ccc(Br)cn3c2Cc2cccc(Cl)c2)cc1OC | . | . | . | . | 0
O=C(N/N=C/C(Cl)=C\c1ccccc1)c1cnccn1 | 15 | 0.5 | 46 | -4 | 24
Cc1ccc(C(=O)COC(=O)c2ccc3c(c2)C(=O)N(c2cccc4ncccc24)C3=O)cc1 | 27 | 1 | 4 | 6 | 51*
CC(C)N1CCC1(C)C(=O)Nc1cc(-c2ccccc2)nn1C (stereo not drawn) | . | . | . | . | -16
CC(C)Cc1ccc(-c2cc3nc(NCCc4ccc(S(N)(=O)=O)cc4)ccn3n2)cc1 | . | . | . | . | 21
COc1ccc(C(=O)c2c(C(F)(F)F)oc3c2C(=O)c2ccccc2C3=O)cc1 | 21 | 1 | 1 | 13 | 98*
Cc1ccc(Sc2ccc(/C=C3/C(=O)NN(c4ccccc4)C3=O)o2)cc1 | 1 | . | . | 2 | 0
CSc1ncccc1C(=O)OCC(=O)NC(C)CCc1ccccc1 (stereo not drawn) | . | . | . | . | -1
CN1CCN(c2ncnc3c2ncn3[C@H]2CN(Cc3ccc(C(=O)O)cc3)C[C@@H](CO)O2)CC1 | . | . | . | . | -2
CC(=O)Oc1ccc(-c2cccc(C(=O)N(C)c3ccc(O)cc3)c2)cc1 | 0 | 1 | -3 | -2 | -9
CC1CC1C(=O)N(CCC1=CCCCC1)c1c(N)n(Cc2ccccc2)c(=O)[nH]c1=O (stereo not drawn) | . | . | . | . | 11
COC(=O)c1c(NC(=O)c2ccc([N+](=O)[O-])o2)sc2c1CCN(C(C)C)C2 | . | . | . | 5 | 53*
N/C(CCS(=O)(=O)c1ccc(Cl)cc1)=N\OC(=O)c1ccc(Cl)cc1 | 2 | . | . | -2 | 74*
Cc1ccc(NC(=O)CN2C(=O)C(=O)N(C3CCCC3)C2=O)c(Cl)c1 | . | . | . | . | -3
Cc1c(C)c2ccc(OCC(=O)N3CCC(C(=O)O)CC3)cc2oc1=O | . | . | . | 16* | 12
SMILES | PPC-1+TRAIL kill | FLuc act counter | FLuc inhib CS | HSP90 refold inh | C8 TRAIL sens
O=C1CSC(=S)N1N1C(=O)c2cccc([N+](=O)[O-])c2C1=O | 16 | 1 | -4 | 0 | .
CCOC(=O)c1c2c(n(Cc3ccccc3)c1C)C(=O)C(=O)c1ccccc1-2 | . | . | . | . | 93*
Cc1nnc(SCC(=O)Nc2ncc3c(n2)CCCC3=O)s1 | -22 | 1.1 | -8 | 3 | -6
Cc1cccc(NC(=S)NNC(=O)c2csc(C(C)C)c2)c1 | 23 | 0.5 | 54* | 0 | 20
CCCCC(=O)NC(c1ccc(N(C)C)cc1)c1ccc2cccnc2c1O (stereo not drawn) | . | . | . | 19* | 32
NC(=O)c1cc(Cl)ccc1OCC(=O)Nc1ccc2c(c1)OCO2 | . | . | . | . | 69*
C(=N\NC1=Nc2cccc3cccc1c23)/c1ccccc1 | 32 | 0.3 | 67* | -1 | 50*
O=C(NNS(=O)(=O)c1ccc(Cl)cc1)NC1CCCCC1 | 16 | 1.1 | -8 | 0 | 1
CN1CCN(c2nc(-c3cccc([N+](=O)[O-])c3)nc3ccccc23)CC1 | . | . | . | 0 | -10
COc1cc(S(=O)(=O)N2CCN(c3ccccc3F)CC2)ccc1Cl | 28 | 0.3 | 74* | 4 | -9
O=C(/C=C/c1ccc2c(c1)OCCCO2)c1ccccc1O | 16 | 0.2 | 77* | 0 | 39
CN1C(=O)C(O)(CC(=O)c2cccnc2)c2ccccc21 (stereo not drawn) | -6 | 1 | -4 | 13 | -12
CCC(=O)Nc1nc(C)c(-c2csc(Nc3ccccn3)n2)s1 | 8 | 1 | -4 | -7 | 1
Cc1nc(C(F)(F)F)ccc1C(=O)N1CCCC(C)(C(=O)O)C1 (stereo not drawn) | . | . | . | . | -1
